Reference: ChEMBL document CHEMBL3286129, “Optimization of peptidomimetic boronates bearing a P3 bicyclic scaffold as proteasome inhibitors” (Eur J Med Chem, 2014)

How the values were obtained:
[1] = Cytotoxicity against human ovarian cancer cells assessed as cell growth at 10 uM relative to control; assay type: functional; conditions: Cancer cell lines, read-out: Activity
Procedure, shortened: (§1)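 Single-concentration screen against a panel of human cancer cell lines. Each value is the mean percent growth across the cell lines of that tumour subpanel.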

[2] = test system: IGROV-1; assay: Growth inhibition of human IGROV1 cells; assay type: functional
[3] = Cytotoxicity against human colon cancer cells assessed as cell growth at 10 uM relative to control; assay type: functional; conditions: Cancer cell lines, read-out: Activity; procedure, shortened: as §1
[4] = test system: SR; assay: Growth inhibition of human SR cells; assay type: functional; conditions: for CC50: read-out: LC50 (the source's name)
[5] = test system: MDA-MB-435; assay: Growth inhibition of human MDA-MB-435 cells; assay type: functional; conditions: for CC50: read-out: LC50 (the source's name)
[6] = Growth inhibition of human UO31 cells; assay type: functional; conditions: UO-31
[7] = test system: SN12C; assay: Growth inhibition of human SN12C cells; assay type: functional; conditions: for CC50: read-out: LC50 (the source's name)
[8] = test system: HOP-62; assay: Growth inhibition of human HOP62 cells; assay type: functional; conditions: for CC50: read-out: LC50 (the source's name)
[9] = Growth inhibition of human MOLT4 cells; assay type: functional; conditions: for GI50 / TGI: MOLT-4; for CC50: MOLT-4, read-out: LC50 (the source's name)
[10] = Growth inhibition of human OVCAR4 cells; assay type: functional; conditions: for GI50 / TGI: OVCAR-4; for CC50: OVCAR-4, read-out: LC50 (the source's name)
[11] = molecular target: T1, Proteasome Macropain subunit MB1 (Homo sapiens) (UniProt P28074); assay: Inhibition of chymotrypsin-like activity of 20S proteasome in human erythrocytes using Suc-Leu-Leu-Val-Tyr-AMC as substrate at 20 uM by fluorescence assay relative to control
T1 sequence (whole entry): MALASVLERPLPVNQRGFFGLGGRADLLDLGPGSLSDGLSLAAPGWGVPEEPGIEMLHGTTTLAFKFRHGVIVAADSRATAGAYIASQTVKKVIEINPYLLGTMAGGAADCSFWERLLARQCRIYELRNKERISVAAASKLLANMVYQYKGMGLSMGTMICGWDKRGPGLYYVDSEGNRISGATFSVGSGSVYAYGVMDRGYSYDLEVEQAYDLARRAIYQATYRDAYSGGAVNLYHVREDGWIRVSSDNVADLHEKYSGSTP
Procedure, shortened: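 Single inhibitor concentration, equivalent DMSO as negative control. AMC fluorescence read at ex 380/em 460 nm; percent inhibition of ChT-L activity.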

[12] = Growth inhibition of human UACC62 cells; assay type: functional; conditions: UACC-62
[13] = test system: U-251; assay: Growth inhibition of human U251 cells; assay type: functional; conditions: for CC50: read-out: LC50 (the source's name)
[14] = test system: NCI-H226; assay: Growth inhibition of human NCI-H226 cells; assay type: functional; conditions: for CC50: read-out: LC50 (the source's name)
[15] = test system: CAKI-1; assay: Growth inhibition of human CAKI-1 cells; assay type: functional; conditions: for CC50: read-out: LC50 (the source's name)
[16] = molecular target: Chymotrypsinogen A (Bos taurus, UniProt P00766); assay: Inhibition of bovine pancreatic alpha-chymotrypsin using Suc-Leu-Leu-Val-Tyr-AMC as substrate by fluorescence assay; conditions: read-out: Ki
Procedure, shortened: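 Enzyme incubated at 20 °C in 50 mM Tris pH 8.0, 100 mM NaCl, 5 mM EDTA, 7.5% DMSO with varied inhibitor concentrations. Substrate hydrolysis followed for 10 min. Ki from progress curves; mean of three determinations.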

[17] = test system: SW-620; assay: Growth inhibition of human SW620 cells; assay type: functional
[18] = Growth inhibition of human OVCAR3 cells; assay type: functional; conditions: OVCAR-3
[19] = test system: Malme-3M; assay: Growth inhibition of human MALME-3M cells; assay type: functional; conditions: for CC50: read-out: LC50 (the source's name)
[20] = test system: SK-OV-3; assay: Growth inhibition of human SKOV3 cells; assay type: functional
[21] = Cytotoxicity against human CNSC cells assessed as cell growth at 10 uM relative to control; assay type: functional; conditions: read-out: Activity; procedure, shortened: as §1
[22] = test system: TK-10; assay: Growth inhibition of human TK10 cells; assay type: functional
[23] = test system: K562; assay: Growth inhibition of human K562 cells; assay type: functional; conditions: for CC50: read-out: LC50 (the source's name)
[24] = test system: KM12; assay: Growth inhibition of human KM12 cells; assay type: functional
[25] = Growth inhibition of human NCI-ADR-RES cells; assay type: functional
[26] = Growth inhibition of human HOP92 cells; assay type: functional; conditions: for GI50 / TGI: HOP-92; for CC50: HOP-92, read-out: LC50 (the source's name)
[27] = Cytotoxicity against human NSCLC cells assessed as cell growth at 10 uM relative to control; assay type: functional; conditions: read-out: Activity; procedure, shortened: as §1
[28] = test system: T47D; assay: Growth inhibition of human T47D cells; assay type: functional; conditions: for CC50: read-out: LC50 (the source's name)
[29] = Cytotoxicity against human prostate cancer cells assessed as cell growth at 10 uM relative to control; assay type: functional; conditions: Cancer cell lines, read-out: Activity; procedure, shortened: as §1
[30] = test system: A498; assay: Growth inhibition of human A498 cells; assay type: functional
[31] = Cytotoxicity against human melanoma cells assessed as cell growth at 10 uM relative to control; assay type: functional; conditions: read-out: Activity; procedure, shortened: as §1
[32] = test system: SK-MEL-2; assay: Growth inhibition of human SK-MEL-2 cells; assay type: functional
[33] = test system: ACHN; assay: Growth inhibition of human ACHN cells; assay type: functional
[34] = Growth inhibition of human SF539 cells; assay type: functional
[35] = Growth inhibition of human OVCAR5 cells; assay type: functional; conditions: OVCAR-5

## CC(C)C[C@H](NC(=O)Cn1ccc2ccc(Br)cc2c1=O)B(O)O
[1]
  growth at 10 µM: 37.5%
[2]
  GI50: 6.16 µM
  LC50: > 100 µM
  TGI: 46.9 µM
[3]
  growth at 10 µM: 3.27%
[4]
  GI50: 0.27 µM
  TGI: 12.2 µM
  CC50: > 100 µM
[5]
  GI50: 0.33 µM
  TGI: 1.29 µM
  CC50: 5.88 µM
[6]
  GI50: 1.61 µM
  LC50: 61.6 µM
  TGI: 11.1 µM
[7]
  GI50: 3.52 µM
  TGI: 55.2 µM
  CC50: > 100 µM
[8]
  GI50: 4.94 µM
  TGI: 27.6 µM
  CC50: > 100 µM
[9]
  GI50: 0.3 µM
  TGI: 1.57 µM
  CC50: > 100 µM
[10]
  GI50: 4.94 µM
  TGI: > 100 µM
  CC50: > 100 µM
[11]
  inhibition: > 40%
[12]
  GI50: 1.86 µM
  LC50 (concentration killing 50% of cells): 97 µM
  TGI: 10.4 µM
[13]
  GI50: 5.56 µM
  TGI: > 100 µM
  CC50: > 100 µM
[14]
  GI50: 0.47 µM
  TGI: 1.84 µM
  CC50: 5.39 µM
[15]
  GI50: 0.41 µM
  TGI: 10.5 µM
  CC50: > 100 µM
[16]
  Ki: 0.29 µM
[17]
  GI50: 0.46 µM
  LC50: > 100 µM
  TGI: 8.19 µM
[18]
  GI50: 0.6 µM
  LC50 (concentration killing 50% of cells): > 100 µM
  TGI: 3.95 µM
[19]
  GI50: 4.31 µM
  TGI: > 100 µM
  CC50: > 100 µM
[20]
  GI50: 8.73 µM
  LC50: > 100 µM
  TGI: > 100 µM
[21]
  growth at 10 µM: 24.3%
[22]
  GI50: 0.65 µM
  LC50: > 100 µM
  TGI: 7.22 µM
[23]
  GI50: 3.15 µM
  TGI: > 100 µM
  CC50: > 100 µM
[24]
  GI50: 3.55 µM
  LC50: > 100 µM
  TGI: 17.3 µM
[25]
  GI50: 21.5 µM
  LC50: > 100 µM
  TGI: > 100 µM
[26]
  GI50: 2.56 µM
  TGI: 8.7 µM
  CC50: > 100 µM
[27]
  growth at 10 µM: 22%
[28]
  GI50: 0.78 µM
  TGI: 12.4 µM
  CC50: > 100 µM
[29]
  growth at 10 µM: 42.9%
[30]
  GI50: 0.1 µM
  LC50: 28.6 µM
  TGI: 0.58 µM
[31]
  growth at 10 µM: -17.1%

## CC(C)C[C@H](NC(=O)CCn1ccc2ccc(Br)cc2c1=O)B(O)O
[1]
  growth at 10 µM: 38.8%
[2]
  GI50: 5.1 µM
  LC50: > 100 µM
  TGI: > 100 µM
[3]
  growth at 10 µM: 4.45%
[4]
  GI50: 0.26 µM
  TGI: 11.6 µM
  CC50: > 100 µM
[5]
  GI50: 0.18 µM
  TGI: 0.37 µM
  CC50: 0.78 µM
[6]
  GI50: 0.98 µM
  LC50: > 100 µM
  TGI: 15.4 µM
[7]
  GI50: 1.5 µM
  TGI: 11.5 µM
  CC50: > 100 µM
[32]
  GI50: 0.46 µM
  LC50: > 100 µM
  TGI: 4.56 µM
[33]
  GI50: 0.41 µM
  TGI: > 100 µM
[33]; read-out: LC50 (the source's name)
  CC50: > 100 µM
[8]
  GI50: 2.63 µM
  TGI: 9.29 µM
  CC50: > 100 µM
[9]
  GI50: 0.31 µM
  TGI: > 100 µM
  CC50: > 100 µM
[10]
  GI50: 2.06 µM
  TGI: > 100 µM
  CC50: > 100 µM
[34]; SF-539
  GI50: 0.21 µM
  TGI: 0.6 µM
[34]; SF-539, read-out: LC50 (the source's name)
  CC50: > 100 µM
[11]
  inhibition: > 40%
[12]
  GI50: 0.46 µM
  LC50 (concentration killing 50% of cells): 28.5 µM
  TGI: 2.44 µM
[13]
  GI50: 1.18 µM
  TGI: > 100 µM
  CC50: > 100 µM
[14]
  GI50: 0.19 µM
  TGI: 0.42 µM
  CC50: 0.95 µM
[15]
  GI50: 0.47 µM
  TGI: 10 µM
  CC50: > 100 µM
[16]
  Ki: 23.7 µM
[17]
  GI50: 0.38 µM
  LC50: > 100 µM
  TGI: > 100 µM
[18]
  GI50: 0.33 µM
  LC50 (concentration killing 50% of cells): 10.6 µM
  TGI: 1.21 µM
[19]
  GI50: 0.68 µM
  TGI: 7.95 µM
  CC50: > 100 µM
[20]
  GI50: 2.36 µM
  LC50: > 100 µM
  TGI: 71.5 µM
[21]
  growth at 10 µM: 6.51%
[22]
  GI50: 0.37 µM
  LC50: > 100 µM
  TGI: 15.6 µM
[23]
  GI50: 1.08 µM
  TGI: > 100 µM
  CC50: > 100 µM
[24]
  GI50: 1.33 µM
  LC50: > 100 µM
  TGI: 4.38 µM
[25]
  GI50: 17.4 µM
  LC50: > 100 µM
  TGI: > 100 µM
[26]
  GI50: 1.34 µM
  TGI: 5.61 µM
  CC50: > 100 µM
[27]
  growth at 10 µM: 8.79%
[28]
  GI50: 0.78 µM
  TGI: 6.09 µM
  CC50: > 100 µM
[29]
  growth at 10 µM: 34.5%
[30]
  GI50: 0.13 µM
  LC50: > 100 µM
  TGI: 0.74 µM
[35]
  GI50: 3.15 µM
  LC50: > 100 µM
  TGI: 97.3 µM
[31]
  growth at 10 µM: -19.2%
